The values that follow come from ChEMBL document CHEMBL2086264.

One assay relates to Staphylococcus aureus. The experiment in a line: Antibacterial activity against Staphylococcus aureus ATCC 29213 after overnight incubation by microbroth dilution assay. Format: functional. Summed up: (§1)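 CLSI M7A7 microbroth dilution in Mueller-Hinton broth; S. pneumoniae broth given 5% lysed horse blood. DMSO stocks of 10 mg/mL; twofold dilutions to final 200–0.0125 µg/mL. Mid-log inoculum (OD600 0.5) diluted to final OD600 0.0005 (~10^5 CFU/mL). Overnight at 37°C; MIC is the lowest concentration inhibiting 90% of visible growth.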
On the technique in general: In broth dilution the organism is exposed to a series of concentrations in liquid medium.

Assay [1] concerns Bacillus anthracis. The experiment in a line: Antibacterial activity against Bacillus anthracis after overnight incubation by microbroth dilution assay. Format: functional.
In the next assay the test system is Streptococcus pneumoniae. Briefly: Antibacterial activity against Streptococcus pneumoniae R6 after overnight incubation by microbroth dilution assay. Format: functional. Summed up:
as §1

The subject of the next assay is Enterococcus faecalis. Briefly: Antibacterial activity against Enterococcus faecalis ATCC 33186 after overnight incubation by microbroth dilution assay. In kind it is functional. The gist of the method:
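CLSI microbroth dilution in Mueller-Hinton broth; compounds dissolved in DMSO, twofold serial dilutions giving final 200–0.0125 µg/mL. Inoculum from single colony grown at 37°C to mid-log (OD600 0.5), diluted to final OD600 0.0005 (~10^5 CFU/mL). Incubated overnight at 37°C; MIC = lowest concentration inhibiting 90% of visible growth.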

The subject of a further assay is Bacillus subtilis. The experiment in a line: Antibacterial activity against Bacillus subtilis ATCC 23857 after overnight incubation by microbroth dilution assay. In kind it is functional. Summed up: as §1
The nature of assay [2]: Inhibition of Staphylococcus aureus PlsY expressed in Escherichia coli FB23281 using [U-14C]glycerol-PO4 as substrate after 20 mins by scintillation counting. Summed up:
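Membranes from E. coli FB23281 (ΔplsY) expressing S. aureus PlsY (SA1187), 4 µg per reaction. pH 7.4 buffer of 100 mM Tris–HCl, 150 mM NaCl, 1 mg/mL BSA and 5 mM Na3VO4, with 100 µM [U-14C]glycerol-PO4. Started with 16:0-PO4 (final 100 µM), 20 min at 37°C. Spotted on filter discs, washed in graded ice-cold TCA, scintillation counted.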

For assay [3], the system named is Bacillus anthracis. The experiment in a line: Inhibition of RNA synthesis in Bacillus anthracis sterne assessed as Inhibition of [3H]uracil incorporation into RNA incubated for 15 mins prior to [3H]uracil addition measured after 30 mins by scintillation counting. In kind it is functional, organism-based.
Assay [4] deals with Bacillus anthracis. Briefly: Inhibition of protein synthesis in Bacillus anthracis sterne assessed as Inhibition of [3H]amino acid incorporation into protein incubated for 15 mins prior to [3H]amino acid addition measured after 30 mins by scintillation counting. Format: functional, organism-based.
Assay [5] relates to Bacillus anthracis. The experiment in a line: Inhibition of DNA synthesis in Bacillus anthracis sterne assessed as Inhibition of [3H]thymidine incorporation into DNA incubated for 15 mins prior to [3H]thymidine addition measured after 30 mins by scintillation counting. In kind it is functional, organism-based.

SMILES strings stand for the structures. pIC50: −log10 of the molar value. In brackets after ≈: the same amount, converted by molar mass. Activity calls are given as the source filed them. No cut-off for these calls is given here.

Broadly, the MIC90 is an inhibitory concentration at the 90% level, which refers to growth in some studies and to a panel of isolates in others. Higher therefore signals weaker potency. As usually defined, the pIC50 is −log10 of the IC50, conventionally taken in molar units. In the case of `CCCCCCCCCCCCCCCC(=O)NS(=O)(=O)OC1CCN(C(=O)OC(C)(C)C)CC1`, the MIC90 was more than 200 µg/mL in the assay with Staphylococcus aureus; 3.13 µg/mL (≈ 6.03 µM) with Bacillus anthracis [1]; more than 200 µg/mL with Streptococcus pneumoniae; more than 200 µg/mL with Enterococcus faecalis; more than 200 µg/mL in the assay on Bacillus subtilis. Moreover, in [2], the negative logarithm of the IC50 (pIC50) is 4.82. Further, the inhibition entry in the assay on Bacillus anthracis [3], in the assay on Bacillus anthracis [4] and in the assay with Bacillus anthracis [5] was “Active” throughout.
Turning to `O=C(CCCCCc1ccccc1)NS(=O)(=O)Oc1ccccc1`, the MIC90 against Staphylococcus aureus was 100 µg/mL (≈ 288 µM); in the assay with Bacillus anthracis [1], 100 µg/mL (≈ 288 µM); with Streptococcus pneumoniae it was 50 µg/mL (≈ 144 µM); against Enterococcus faecalis it was 50 µg/mL (≈ 144 µM); against Bacillus subtilis, more than 200 µg/mL. The same compound gave a pIC50 in assay [2] of 4.00. Besides, the inhibition result in the assay with Bacillus anthracis [3], in the assay with Bacillus anthracis [4] and in the assay on Bacillus anthracis [5] was “Active” each time.
For `O=C(CCCCCCc1ccccc1)NS(=O)(=O)Oc1ccccc1`, the MIC90 against Staphylococcus aureus is 50 µg/mL (≈ 138 µM); against Bacillus anthracis [1], 12.5 µg/mL (≈ 34.6 µM); in the assay with Streptococcus pneumoniae it was 50 µg/mL (≈ 138 µM); against Enterococcus faecalis it was 100 µg/mL (≈ 277 µM); with Bacillus subtilis, more than 200 µg/mL. The same compound had a pIC50 in assay [2] of 4.12. Also, the inhibition result with Bacillus anthracis [3], with Bacillus anthracis [4] and in the assay on Bacillus anthracis [5] was “Active” throughout.
As for `CCCCCCCCCCCCCCCC(=O)NS(=O)(=O)OC` [METHYL PALMITOYLSULFAMATE], the MIC90 in the assay with Staphylococcus aureus is more than 200 µg/mL; against Bacillus anthracis [1], more than 100 µg/mL; with Streptococcus pneumoniae, more than 200 µg/mL; against Enterococcus faecalis, more than 200 µg/mL; against Bacillus subtilis, more than 200 µg/mL. The pIC50 in [2] is 4.10. Besides, the inhibition result in the assay on Bacillus anthracis [3], with Bacillus anthracis [4] and with Bacillus anthracis [5] was “Active” in each case.
In the case of `CCCCCCCCCCCCCCCC(=O)NS(=O)(=O)Oc1cccc(Cl)c1`, the MIC90 against Staphylococcus aureus is more than 200 µg/mL; against Bacillus anthracis [1], 3.13 µg/mL (≈ 7.02 µM); against Streptococcus pneumoniae, more than 200 µg/mL; against Enterococcus faecalis it was 100 µg/mL (≈ 224 µM); against Bacillus subtilis it was 100 µg/mL (≈ 224 µM). The pIC50 in [2] was 4.85. In addition, the inhibition result with Bacillus anthracis [3], in the assay on Bacillus anthracis [4] and with Bacillus anthracis [5] was “Active” in each case.
For `CCCCCCCCCCCCCCCC(=O)NS(=O)(=O)Oc1ccc(CCN)cc1`, the MIC90 is more than 200 µg/mL in the assay with Staphylococcus aureus; more than 100 µg/mL against Bacillus anthracis [1]; more than 200 µg/mL in the assay on Streptococcus pneumoniae; more than 200 µg/mL with Enterococcus faecalis; more than 200 µg/mL in the assay on Bacillus subtilis. Moreover, the pIC50 in [2] is less than 4.00. Further, the inhibition entry in the assay with Bacillus anthracis [3], with Bacillus anthracis [4] and in the assay on Bacillus anthracis [5] was “Active” each time.
As for `CCCCCCCCCCCCCCCC(=O)NS(=O)(=O)OC1CCOCC1`, the MIC90 against Staphylococcus aureus was more than 200 µg/mL; in the assay on Bacillus anthracis [1], 3.13 µg/mL (≈ 7.46 µM); in the assay on Streptococcus pneumoniae, more than 200 µg/mL; in the assay on Enterococcus faecalis it was more than 200 µg/mL; with Bacillus subtilis, more than 200 µg/mL. Moreover, in [2], the pIC50 is 4.52. Further, the inhibition entry in the assay on Bacillus anthracis [3], in the assay on Bacillus anthracis [4] and with Bacillus anthracis [5] was “Active” in each case.
Turning to `CCCCCCCCCCCCCCCC(=O)NS(=O)(=O)Oc1ccc(C)cc1`, the MIC90 is more than 200 µg/mL in the assay on Staphylococcus aureus; 6.25 µg/mL (≈ 14.7 µM) with Bacillus anthracis [1]; more than 200 µg/mL in the assay with Streptococcus pneumoniae; 200 µg/mL (≈ 470 µM) with Enterococcus faecalis; 200 µg/mL (≈ 470 µM) in the assay with Bacillus subtilis. This compound gave a pIC50 in [2] of 4.92. The inhibition result in the assay on Bacillus anthracis [3], in the assay with Bacillus anthracis [4] and in the assay with Bacillus anthracis [5] was “Active” in each case.
